Bioassay records as filed in PubChem BioAssay.
Shown are actives, neighbours in structure and some others; about 1% of the full set was active somewhere.
Hsp70 act: Hsp70 transcriptional activators, primary screen, cell-based, HeLa, Hsp70 promoter luciferase, luminescence, 10 µM; 200,000 compounds, 0.04% hits; activation, % at 10 µM; HeLa Hsp70 promoter luciferase reporter; scaled: vehicle 0, proteasome-inhibitor control 100%; AID 1203, 2008;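 active = activation above the mean across all tested compounds plus 3 SD, cutoff set per campaign, cut at about 5.5% in these data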;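 also: 100% = MG132 at 30 µM as the positive control and 0% = DMSO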
NOD2-RIPK2 inh: NOD2-RIPK2 binding disruptors in cells, primary screen, fluorescence, CHO cells, BLA complementation. Receptor-interacting serine/threonine-protein kinase 2 (Homo sapiens), O43353. CCF4 ratio. inhibition, % at 4.98 µM. 360,000 compounds, 0.38% hits; in the data active = inhibition above about 21%;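 also: 0% = vehicle only and 100% = reference blocker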
Target sequence (O43353 whole entry, looked up): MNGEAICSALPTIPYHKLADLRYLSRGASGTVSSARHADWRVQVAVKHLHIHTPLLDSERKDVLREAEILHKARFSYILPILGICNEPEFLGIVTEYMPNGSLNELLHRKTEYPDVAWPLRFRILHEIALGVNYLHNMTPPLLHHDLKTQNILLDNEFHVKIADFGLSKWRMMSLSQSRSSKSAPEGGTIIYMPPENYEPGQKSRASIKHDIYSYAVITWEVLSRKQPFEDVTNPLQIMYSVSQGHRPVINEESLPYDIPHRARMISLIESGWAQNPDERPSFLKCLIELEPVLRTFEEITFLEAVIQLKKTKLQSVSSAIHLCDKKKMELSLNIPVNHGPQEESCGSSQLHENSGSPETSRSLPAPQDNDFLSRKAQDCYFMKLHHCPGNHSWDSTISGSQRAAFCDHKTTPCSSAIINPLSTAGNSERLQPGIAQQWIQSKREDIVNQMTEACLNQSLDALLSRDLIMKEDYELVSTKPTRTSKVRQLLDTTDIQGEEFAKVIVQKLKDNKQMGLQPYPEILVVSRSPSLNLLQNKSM
b-catenin transl: modulators of beta-catenin nuclear translocation, primary screen, imaging, HeLa cells, immunofluorescence, high-content. 190,000 compounds, 0.3% hits. AID 1665, 2009. nuclear translocation activity, % at 5 µM;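 active = nuclear translocation activity above 50% at 5 µM, with a well cell count of 50 or more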;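 also: per-cell ratio of nuclear to cytoplasmic median beta-catenin stain intensity; plate controls were DMSO negative control for no effect and GSK-3 inhibitor IX positive control for full effect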
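Signal – beta-catenin immunofluorescence imaging with DAPI · Test system – human HeLa cell line · Dosing – 5 µM primary single dose, 0.1% DMSO, 0.02–20 µM confirmation series · Measure – % activation, nuclear-to-cytoplasmic median beta-catenin signal ratio per cell · Incubation – 24 h compound exposure at 37°C, 5% CO2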
TLR9-MyD88 block: inhibitors of TLR9-MyD88 association in cells, primary screen, cell-based, CHO, BLA complementation, fluorescence. Toll-like receptor 9 (Homo sapiens) + Myeloid differentiation primary response protein …. CCF4 FRET ratio. inhibition, % at 4.98 µM. 340,000 compounds, 0.21% hits;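 active = inhibition above the mean over all tested compounds plus 3 SD, cut at about 21% in these data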;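 also: 0% = DMSO only wells and 100% = clavulanate BLA inhibitor control wells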
MT stabilizer: microtubule stabilizers in HeLa cells, primary screen, imaging, high-content imaging. HeLa tubulin immunostaining HCS, 24 h; share of cells brighter than vehicle mean+2SD. % tubulin-high responders, % at 10 µM. 200,000 compounds, 0.83% hits;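 active = plate Z-score above 3 for both tubulin-high and condensed-nucleus cell shares, with cell loss under 80%, at 10 µM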;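 also: anti alpha tubulin signal scored within the nucleus-defined area of each cell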
TLR4-MyD88 BLA: inhibitors of TLR4-MyD88 association in cells, primary screen, cell-based, HeLa CL3-4, BLA complementation, FRET ratio; Toll-like receptor 4 (Homo sapiens) + Myeloid differentiation primary response protein …; HeLa CL3-4 TLR4/MyD88 BLA complementation; inhibition, % at 8.4 µM; 200,000 compounds, 0.18% hits; in the data active = inhibition above about 25%;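 also: 0% = vehicle and 100% = reference inhibitor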
* hit, by the source's call; . = no result given.

SMILES | Hsp70 act | NOD2-RIPK2 inh | b-catenin transl | TLR9-MyD88 block | MT stabilizer | TLR4-MyD88 BLA
COc1ccc(Br)c(Cn2c(C)c(C(=O)NCc3cccc([N+](=O)[O-])c3)sc2=O)c1 | . | 8.8 | . | . | . | .
CCOc1ccc(Nc2cc(=O)oc3ccccc23)cc1 | 0.2 | 0.2 | 1.3 | 1.9 | 28.9* | -7.0
COC(=O)c1[nH]c2c(c1C)C(=O)CC(c1ccccc1)C2 (stereo unspecified) | 1.5 | -8.6 | 55.5* | 4.2 | 4.3 | -1.8
COc1cc(CC(=O)OCC(=O)N(C)C2CCCCC2)cc(OC)c1OC | . | 3.4 | . | 2.2 | . | .
CCOc1ccc(Cc2c(Cl)nc(SC)nc2N(C)C)cc1 | -0.3 | 9.5 | 2.6 | 5.7 | 22.4* | -10.9
COc1ccc(-c2cn3cc(Br)cnc3n2)cc1 | -0.1 | 3.0 | 0.9 | -2.1 | 20.2* | 4.8
COC(=O)CCC(=O)N1CCC(CCC(=O)NCc2ccc(F)cc2)CC1 | . | -2.3 | . | 3.6 | . | .
CCCCN=C1CC(C)(C)CC(=O)/C1=C(/O)CCC | . | -4.7 | -1.5 | 4.3 | . | .
Cc1ccc2c(c1)sc1nncn12 | . | 5.7 | . | -2.0 | . | .
CCOc1ccc(NC(=O)CN(C)C(=O)C2CCN(C(=O)c3ccc(Cl)cc3)CC2)cc1OCC | . | -13.9 | . | 6.2 | . | .
Cc1c(C(=O)OCC2CCCO2)[nH]c2c1C(=O)CC(c1ccco1)C2 (stereo unspecified) | -0.2 | -3.5 | 89.2* | -0.3 | 40.0* | -8.6
COc1ccccc1C1CCCN1Cc1nc(-c2ccc(C)s2)oc1C (stereo unspecified) | -0.1 | -0.2 | 3.3 | -5.8 | 2.8 | -9.4
O=C(N/N=C/c1ccc(F)cc1)c1cc(-c2ccco2)nc2ccccc12 | 0.1 | -1.8 | 53.2* | -13.3 | 34.3 | -6.3
COC(=O)c1sccc1NC(=S)N1CCN(c2cc(C)ccc2C)CC1 | -0.4 | -6.7 | -2.1 | -3.5 | 17.3* | 4.6
COc1ccc(C(=O)Nc2ccc(C(=O)c3ccccc3)cc2)cc1 | . | -2.6 | . | . | . | .
Cc1ccc2nc(/C(C#N)=C/c3cn[nH]c3-c3ccc(F)cc3)[nH]c2c1 | -0.2 | -5.1 | 100.2* | -1.8 | 35.8* | -1.7
CCCCNc1nc(-c2ccccc2)c(C(=O)OCC)cc1C#N | -0.2 | 6.1 | . | -27.4 | 35.0* | 3.1
Cc1ccc(-n2c(=O)c3sccc3n(CC(=O)NCc3ccco3)c2=O)cc1 | 0.3 | 0.4 | -1.1 | -2.1 | 3.9 | 4.9
CCc1nnc(NC(=O)CSc2nccn2-c2cccc(C)c2C)s1 | -0.3 | -11.9 | -0.5 | -1.4 | 19.5* | -10.9
COc1ccc(-c2csc(NC(=S)NC(=O)/C=C/c3ccco3)n2)cc1OC | -0.3 | -4.4 | 52.5* | 7.5 | 2.5 | -7.3
O=C(/C=C/c1ccco1)NC(=S)Nc1cccc([N+](=O)[O-])c1 | -0.4 | -26.4 | 1.5 | 3.2 | 15.0* | 0.6
Oc1ccc(-c2csc(-c3cccnc3)n2)c(O)c1 | 0.1 | 9.7 | 25.4 | 5.1 | 12.0* | 0.1
CCc1ccc(CCC(=O)Nc2sc3c(c2C#N)CCCC3)o1 | 0.3 | 11.6 | 63.7* | 5.0 | 16.7* | 8.3
O=C(N/N=C/c1ccccn1)c1cc(-c2ccncc2)nc2ccccc12 | -0.2 | -6.6 | 6.0 | 8.0 | 12.1 | 2.4
O=C(Nc1nc2n(n1)C(c1ccccc1)C=C(c1ccccc1)N2)c1ccco1 (stereo unspecified) | 0.0 | -0.6 | -2.1 | -4.5 | 5.8 | 6.1
SMILES | Hsp70 act | NOD2-RIPK2 inh | b-catenin transl | TLR9-MyD88 block | MT stabilizer | TLR4-MyD88 BLA
COc1ccc(Nc2ncnc3scc(-c4ccc(OC)cc4)c23)cc1 | -0.2 | -7.7 | . | -8.6 | 13.1* | -16.2
C[C@@H]1CN([C@H](C)CO)C(=O)c2cc(NS(=O)(=O)c3cn(C)cn3)ccc2O[C@H]1CN(C)C(=O)Nc1ccccc1 | . | 4.6 | . | 5.1 | . | .
Cc1noc(C)c1COc1cccc(C(=O)Nc2ccc3c(c2)OCO3)c1 | -0.1 | 6.6 | 7.8 | 6.9 | 16.9* | -10.8
CCCC(NCC(O)COc1ccc(-c2ccccc2)cc1)c1ccccc1 (stereo unspecified) | -0.2 | -3.1 | -1.0 | 4.3 | 22.4* | 2.1
CC(c1nc2ccccc2n1Cc1ccccc1)N1CCCCC1 (stereo unspecified) | . | 6.5 | . | -11.2 | . | .
CC(=O)OCCCNc1cc(SCc2ccco2)c2nonc2c1[N+](=O)[O-] | -0.3 | -20.1 | 0.0 | -1.1 | 3.4 | 6.7
Cc1cccc(N2CCN(C(=S)c3ccc(-c4ccccc4[N+](=O)[O-])o3)CC2)c1 | 0.0 | -2.6 | 0.8 | -10.4 | 23.2* | -3.6
COc1cc(CC(=O)NC2CCCc3ccccc32)cc(OC)c1OC (stereo unspecified) | . | 92.1* | . | 6.1 | . | .
N#Cc1ccc(C(C(=O)Nc2ccc3c(c2)OCCO3)n2c(=O)c(-c3ccco3)nc3ccccc32)cc1 (stereo unspecified) | . | -11.6 | . | . | . | .
COC(=O)c1sccc1NC(=S)N1CCN(C)CC1 | 0.0 | -4.8 | -0.2 | 3.4 | 3.9 | -9.4
COc1ccc(C(C#N)=C2C=CC(=NO)C=C2)cc1 | . | 9.1 | 1.1 | 10.6 | . | .
COc1ccc(Nc2nc3cc(C)ccc3cc2C#N)c(OC)c1 | -0.3 | -6.2 | 22.7 | 5.6 | 21.2* | 3.9
COc1cccc(C(=O)Nc2sc3c(c2C(=O)O)CCCC3)c1 | . | 8.8 | . | 3.1 | . | .
Cc1c(C(=O)N2CCOCC2)[nH]c2c1C(=O)CC(c1ccccc1Cl)C2 (stereo unspecified) | -0.5 | -0.8 | . | 5.0 | 40.5* | -6.4
Cc1noc(C)c1COc1cccc(C(=O)OC(C)C(=O)Nc2ccc3c(c2)OCO3)c1 (stereo unspecified) | -0.3 | 6.3 | 95.0* | 5.0 | 25.5* | 12.4
COC(=O)c1ccc2c(=O)[nH]c(COC(=O)c3c(-c4ccccc4)noc3C)nc2c1 | . | -2.9 | . | -2.3 | . | .
COc1ccc(/C=N/NC(=O)c2ccc3ccccc3c2)cc1OS(=O)(=O)c1ccc(NC(C)=O)cc1 | -0.1 | -6.5 | 108.9* | 11.6 | 4.5 | -9.3
CCc1ccc(NC(=O)CSc2n[nH]c(=O)n2C2CC2)cc1 | . | -10.4 | . | -3.1 | . | .
Cc1nc2ncccn2c1-c1csc(Nc2ccc(O)cc2)n1 | 0.3 | 4.8 | 11.8 | -1.8 | 4.2 | 1.5
